What was measured:
[1] = target: T1, Adrenergic receptor alpha-1 (Rattus norvegicus) (UniProt P15823+P23944+P43140); test: (§1) Tested for Alpha adrenergic receptor antagonistic activity on isolated rat vas deferens; assay type: functional, tissue-based
Procedure, shortened: (§2)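 Isolated rat vas deferens; contractions recorded isometrically with a force-displacement transducer.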

[2] = target: T2, Adrenergic receptor alpha-1 (Rattus norvegicus, UniProt P15823+P23944+P43140); test: as §1; assay type: functional, tissue-based; procedure, shortened: as §2
T2 sequence (P15823 whole entry): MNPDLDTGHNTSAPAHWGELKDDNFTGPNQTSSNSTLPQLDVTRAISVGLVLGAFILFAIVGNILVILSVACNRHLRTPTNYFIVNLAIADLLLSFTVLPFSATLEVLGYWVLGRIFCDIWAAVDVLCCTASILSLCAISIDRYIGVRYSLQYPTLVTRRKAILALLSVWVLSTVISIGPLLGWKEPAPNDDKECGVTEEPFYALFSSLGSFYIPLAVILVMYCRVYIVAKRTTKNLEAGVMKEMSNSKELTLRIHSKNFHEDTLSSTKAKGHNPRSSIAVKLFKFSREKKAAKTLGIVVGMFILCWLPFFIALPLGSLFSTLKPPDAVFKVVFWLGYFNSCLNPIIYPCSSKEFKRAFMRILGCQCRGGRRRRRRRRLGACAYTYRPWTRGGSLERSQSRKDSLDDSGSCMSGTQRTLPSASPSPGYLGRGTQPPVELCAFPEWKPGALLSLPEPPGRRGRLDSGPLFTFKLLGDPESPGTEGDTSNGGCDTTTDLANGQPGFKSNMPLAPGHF
T2 sequence (P23944 whole entry): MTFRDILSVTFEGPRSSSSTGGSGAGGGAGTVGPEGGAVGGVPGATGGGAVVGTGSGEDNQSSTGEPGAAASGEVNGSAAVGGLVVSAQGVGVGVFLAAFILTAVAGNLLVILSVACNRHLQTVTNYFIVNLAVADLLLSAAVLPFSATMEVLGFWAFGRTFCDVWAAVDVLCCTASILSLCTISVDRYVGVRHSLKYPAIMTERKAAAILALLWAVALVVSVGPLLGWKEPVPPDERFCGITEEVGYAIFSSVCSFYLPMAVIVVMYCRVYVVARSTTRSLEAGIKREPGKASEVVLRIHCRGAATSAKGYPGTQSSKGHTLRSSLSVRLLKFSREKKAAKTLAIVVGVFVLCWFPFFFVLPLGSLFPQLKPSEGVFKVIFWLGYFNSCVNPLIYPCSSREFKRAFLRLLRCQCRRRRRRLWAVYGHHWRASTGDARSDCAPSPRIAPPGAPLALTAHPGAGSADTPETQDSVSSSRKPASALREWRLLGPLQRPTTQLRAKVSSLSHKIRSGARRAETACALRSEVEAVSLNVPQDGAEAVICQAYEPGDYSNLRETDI
T2 sequence (P43140 whole entry): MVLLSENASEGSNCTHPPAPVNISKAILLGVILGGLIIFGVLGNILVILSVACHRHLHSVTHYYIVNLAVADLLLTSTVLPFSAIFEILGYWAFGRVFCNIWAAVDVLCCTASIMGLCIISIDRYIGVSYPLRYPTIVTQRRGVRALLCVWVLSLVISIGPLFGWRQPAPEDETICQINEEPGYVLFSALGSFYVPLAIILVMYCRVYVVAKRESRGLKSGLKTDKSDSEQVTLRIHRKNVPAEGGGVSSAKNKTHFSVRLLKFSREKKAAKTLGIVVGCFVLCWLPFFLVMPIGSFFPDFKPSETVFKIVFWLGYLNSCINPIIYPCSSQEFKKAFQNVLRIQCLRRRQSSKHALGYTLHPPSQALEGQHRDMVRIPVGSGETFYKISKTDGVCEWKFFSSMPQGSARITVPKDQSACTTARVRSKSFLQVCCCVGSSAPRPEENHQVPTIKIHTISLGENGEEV

[3] = target: T1, Adrenergic receptor alpha-1 (Rattus norvegicus); test: (§3) Tested for alpha adrenergic receptor agonistic activity on isolated rat vas deferens; assay type: functional, tissue-based; procedure, shortened: as §2
[4] = target: T1, Adrenergic receptor alpha-1 (Rattus norvegicus); conditions: Vas deferens
[5] = target: T1, Adrenergic receptor alpha-1 (Rattus norvegicus); conditions: Vas deferens; remark: listed apart in the source
[6] = target: T2, Adrenergic receptor alpha-1; test: as §3; assay type: functional, tissue-based; procedure, shortened: as §2
Adrenergic receptor beta [7] = target: T3, Adrenergic receptor beta (Homo sapiens, UniProt P08588+P07550+P13945); test: Inhibition of beta adrenergic receptor on isolated guinea pig atria against isoprenaline at 4E-8M; set-up: species or system Cavia porcellus; conditions: target entry is the homologue from another species
Adrenergic receptor beta [8] = target: T3, Adrenergic receptor beta; conditions: Cavia porcellus

Row | SMILES | pA2-pA10 [1] | pA10 [1] | pA2 [2] | other results
1 | COc1ccc(OC)c(C2CNCCO2)c1 (stereo not drawn) | 0.45 | 2.95 | 3.4 | 
2 | COc1ccc(OC)c(C2OCCNC2C)c1 (stereo not drawn) | 0.27 | 3.2 | 3.48 | 
3 | COc1ccc(OC)c(C2CN(C)CCO2)c1 (stereo not drawn) | 0.76 | 2.85 | 3.61 | 
4 | Cc1ccc(N(CC2=NCCN2)c2cccc(O)c2)cc1 |  |  |  | pA10 [3]: 6.02
5 | COc1ccc(OC)c(C(O)CN)c1 (stereo not drawn) [DESGLYMIDODRINE] | 0.74 | 3.3 | 4.04 | pD10 [4]: 6; pD2 [5]: 5.15
6 | COc1ccc(OC)c(C2CN(C(C)C)CCO2)c1 (stereo not drawn) | 0.19 | 2.95 | 3.14 | 
7 | CNCC(O)c1cc(OC)ccc1OC (stereo not drawn) |  |  |  | pA10 [3]: 3.16; pD2 [3]: 5.22; pD10 [3]: 6.07; pA2 [6]: 3.91
8 | COc1ccc(OC)c(C(O)CNC(C)C)c1 (stereo not drawn) | 0.26 | 2.48 |  | pA2 (Adrenergic receptor beta [7]): 4.77; pA10 (Adrenergic receptor beta [8]): 4.08
9 | COc1ccc(OC)c(C(O)C(C)N)c1 (stereo not drawn) |  |  |  | pD10 [4]: 5.61; pD2 [5]: 4.42

— ChEMBL document CHEMBL1122331, “Conformational effects on the activity of drugs. 10. Synthesis, conformation, and pharmacological properties of 1-(2,5-dimethoxyphenyl)-2-aminoethanols and their morpholine analogues” (J Med Chem, 1983)
